Source: ChEMBL document CHEMBL1125805, “Cholecystokinin antagonists: (R)-tryptophan-based hybrid antagonists of high affinity and selectivity for CCK-A receptors” (J Med Chem, 1991)

Assays:
[1] = species: Cavia porcellus; assay: Inhibition of CCK-8-stimulated amylase release; assay type: functional
[2] = target: T1, Cholecystokinin receptor type A (Cavia porcellus, UniProt Q63931); assay: Inhibition of [125I]Bolton-Hunter CCK-8 binding to cholecystokinin type A receptor in guinea pig pancreatic membranes.; assay type: cell membranes
T1 sequence (Q63931 whole entry): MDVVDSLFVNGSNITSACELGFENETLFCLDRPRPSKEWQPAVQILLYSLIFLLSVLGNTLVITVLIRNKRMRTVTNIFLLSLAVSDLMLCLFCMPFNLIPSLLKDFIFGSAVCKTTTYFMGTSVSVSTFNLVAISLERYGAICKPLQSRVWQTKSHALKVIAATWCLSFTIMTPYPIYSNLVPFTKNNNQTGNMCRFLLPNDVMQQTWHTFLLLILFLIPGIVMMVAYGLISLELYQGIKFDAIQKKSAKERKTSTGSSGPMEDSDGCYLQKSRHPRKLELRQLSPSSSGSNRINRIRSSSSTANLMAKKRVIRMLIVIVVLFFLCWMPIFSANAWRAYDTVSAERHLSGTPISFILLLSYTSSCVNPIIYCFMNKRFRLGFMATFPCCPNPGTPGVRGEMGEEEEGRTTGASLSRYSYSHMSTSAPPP

[3] = species: Cavia porcellus; assay: The compound was tested for the inhibition of CCK-8-stimulated amylase release; assay type: functional
Summary of the method: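 Amylase release was stimulated with CCK-8 at 3 × 10⁻¹⁰ M as the reference concentration, following a published procedure. Inhibition by test compounds gave IC50 values.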

CCCCCN(CCCCC)C(=O)[C@@H](Cc1c[nH]c2ccccc12)NC(=O)c1cc2cc(F)ccc2[nH]1
IC50 [1]: < 100000 nM | IC50 [2]: 155 nM

CCCCCN(CCCCC)C(=O)[C@@H](Cc1c[nH]c2ccccc12)NC(=O)c1cc(O)c2ccccc2n1
IC50 [1]: 110 nM | IC50 [2]: 51 nM

CCCCCN(CCCCC)C(=O)[C@@H](Cc1c[nH]c2ccccc12)NC(=O)Nc1cccc(C)c1
IC50 [1]: > 30000 nM | IC50 [2]: 1100 nM

CCCCCN(CCCCC)C(=O)[C@@H](Cc1c[nH]c2ccccc12)NC(=O)c1c[nH]c2ccccc12
IC50 [1]: < 10000 nM | IC50 [2]: 430 nM

CCCCCN(CCCCC)C(=O)[C@@H](CC1C(=O)Nc2ccccc21)NC(=O)c1cnc2ccccc2c1 (some centres not stated)
IC50 [1]: 62 nM | IC50 [2]: 46 nM

CCCCCN(CCCCC)C(=O)[C@@H](Cc1c[nH]c2ccccc12)NC(=O)Nc1ccc(Cl)cc1
IC50 [2]: 4200 nM

CCCCCN(CCCCC)C(=O)[C@H](Cc1c[nH]c2ccccc12)NC(=O)Nc1cccc(C)c1
IC50 [1]: < 100000 nM | IC50 [2]: 1500 nM

CCCCCN(CCCCC)C(=O)[C@@H](Cc1c[nH]c2ccccc12)NC(=O)c1ccc2ncccc2c1
IC50 [1]: < 10000 nM | IC50 [2]: 239 nM

CCCCCN(CCCCC)C(=O)[C@@H](Cc1c[nH]c2ccccc12)NC(=O)c1cccnc1
IC50 [1]: > 100000 nM | IC50 [2]: 14600 nM

CCCCCN(CCCCC)C(=O)[C@@H](Cc1c[nH]c2ccccc12)NC(=O)c1ccc2ccccc2n1
IC50 [1]: 1300 nM | IC50 [2]: 120 nM

CCCCCN(CCCCC)C(=O)[C@H](Cc1c[nH]c2ccccc12)NC(=O)c1cc2ccccc2[nH]1
IC50 [1]: < 30000 nM | IC50 [2]: 520 nM

CCCCCN(CCCCC)C(=O)[C@@H](Cc1c[nH]c2ccccc12)NC(=O)c1ccc2cccc(O)c2n1
IC50 [1]: < 100000 nM | IC50 [2]: 390 nM

CCCCCN(CCCCC)C(=O)[C@@H](Cc1c[nH]c2ccccc12)NC(=O)c1ccc[nH]1
IC50 [1]: > 100000 nM

CCCCCN(CCCCC)C(=O)[C@H](Cc1c[nH]c2ccccc12)NC(=O)c1ccc(Cl)cc1
IC50 [1]: < 30000 nM | IC50 [2]: 475 nM

C[C@H](NC(=O)[C@@H](Cc1c[nH]c2ccccc12)NC(=O)c1cnc2ccccc2c1)c1ccccc1
IC50 [2]: 180 nM

CCCCCN(CCCCC)C(=O)[C@@H](Cc1c[nH]c2ccccc12)NC(=O)c1ccc(Cl)c(Cl)c1
IC50 [1]: 2500 nM | IC50 [2]: 190 nM

CCCCCN(CCCCC)C(=O)[C@@H](Cc1c[nH]c2ccccc12)NC(=O)c1ccc2ccccc2c1
IC50 [1]: 360 nM | IC50 [2]: 29 nM

CCCCCN(CCCCC)C(=O)[C@@H](Cc1c[nH]c2ccccc12)NC(=O)c1cc2ccccc2cn1
IC50 [1]: < 100000 nM | IC50 [2]: 880 nM

CCCCCN(CCCCC)C(=O)[C@@H](Cc1c[nH]c2ccccc12)NC(=O)c1ccc(Cl)cc1
IC50 [1]: < 10000 nM | IC50 [2]: 370 nM

CCCCCN(CCCCC)C(=O)C(Cc1c[nH]c2ccc(OCc3ccccc3)cc12)NC(=O)c1cnc2ccccc2c1 (configuration not stated)
IC50 [1]: < 100000 nM

CN(Cc1ccccc1)C(=O)[C@@H](Cc1c[nH]c2ccccc12)NC(=O)c1cnc2ccccc2c1
IC50 [2]: 600 nM

CCCCCN(CCCCC)C(=O)[C@@H](Cc1c[nH]c2ccccc12)NC(=O)c1cnc2ccccc2c1
IC50 [1]: 43 nM

CCCCCN(CCCCC)C(=O)[C@@H](Cc1c[nH]c2ccccc12)NC(=O)c1cc2ccccc2[nH]1
IC50 [1]: 670 nM

CCCCCN(CCCCC)C(=O)[C@@H](Cc1c[nH]c2ccccc12)NC(=O)/C=C/c1cccnc1
IC50 [1]: < 100000 nM | IC50 [2]: > 1000 nM

CCOC(=O)CN(Cc1ccccc1)C(=O)[C@@H](Cc1c[nH]c2ccccc12)NC(=O)c1cnc2ccccc2c1
IC50 [2]: 400 nM

CCCCCN(CCCCC)C(=O)[C@@H](Cc1c[nH]c2ccccc12)NC(=O)c1cc(O)c2cccc(O)c2n1
IC50 [1]: 46 nM

CCCCCN(CCCCC)C(=O)[C@@H](Cc1c(Sc2ccccc2[N+](=O)[O-])[nH]c2ccccc12)NC(=O)c1cnc2ccccc2c1
IC50 [1]: < 100000 nM

O=C(N[C@@H](Cc1c[nH]c2ccccc12)C(=O)O)c1ccc(Cl)cc1 [BENZOTRIPT]
IC50 [2]: > 100000 nM

CCCCCN(CCCCC)C(=O)[C@H](Cc1c[nH]c2ccccc12)NC(=O)Nc1ccc(C)cc1
IC50 [2]: > 10000 nM

CCCCCN(CCCCC)C(=O)[C@H](Cc1c[nH]c2ccccc12)NC(=O)Nc1ccc(Cl)cc1
IC50 [2]: > 10000 nM

CCCCCN(CCCCC)C(=O)[C@@H](Cc1c[nH]c2ccccc12)NC(=O)c1ccc2cc(O)ccc2c1
IC50 [1]: 100000 nM

CCCCCN(CCCCC)C(=O)[C@@H](Cc1c[nH]c2ccccc12)NC(=O)c1cccc2ccccc12
IC50 [1]: < 30000 nM | IC50 [2]: 500 nM

C[C@@H](NC(=O)[C@@H](Cc1c[nH]c2ccccc12)NC(=O)c1cnc2ccccc2c1)c1ccccc1
IC50 [3]: > 10000 nM | IC50 [2]: 810 nM

CCCCCN(CCCCC)C(=O)[C@H](Cc1c[nH]c2ccccc12)NC(=O)c1cnc2ccccc2c1
IC50 [1]: < 100000 nM

CCCCCN(CCCCC)C(=O)[C@@H](Cc1c[nH]c2ccccc12)NC(=O)c1nccc2ccccc12
IC50 [1]: > 100000 nM

CCCCCN(CCCCC)C(=O)[C@@H](CCC(=O)O)NC(=O)c1cc(O)c2cccc(O)c2n1
IC50 [1]: 106 nM | IC50 [2]: 7 nM

CCCCCN(CCCCC)C(=O)[C@@H](Cc1c[nH]c2ccc(O)cc12)NC(=O)c1cnc2ccccc2c1
IC50 [1]: 27 nM | IC50 [2]: 11 nM

CCCCCN(CCCCC)C(=O)[C@H](Cc1c[nH]c2ccc(F)cc12)NC(=O)c1cnc2ccccc2c1
IC50 [1]: > 100000 nM | IC50 [2]: 48 nM

CCCCCN(CCCCC)C(=O)[C@H](Cc1c[nH]c2ccccc12)NC(=O)c1ccc(Cl)c(Cl)c1
IC50 [1]: > 30000 nM | IC50 [2]: 670 nM
